In ChEMBL document CHEMBL1130025, “Dihydro(alkylthio)(naphthylmethyl)oxopyrimidines: novel non-nucleoside reverse transcriptase inhibitors of the S-DABO series” (J Med Chem, 1997):

What was measured:
MT4 [1] = experiment: Inhibitory activity against resistant HIV-1 strain Nevr was determined; assay type: functional, cell-based; conditions: Homo sapiens
[2] = test system: Human immunodeficiency virus type 1; experiment: Selectivity index is the ratio of CC50 to EC50; conditions: Human immunodeficiency virus 1
MT4 [3] = experiment: Dose required to achieve 50% protection of MT-4 cells from the HIV-1 induced cytopathogenicity in HIV-1 infected MT-4 cells; conditions: Homo sapiens
MT4 [4] = experiment: Dose required to reduce the viability of mock-infected cells by 50%; assay type: functional; conditions: Homo sapiens
Summary of the method: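 Mock-infected MT-4 cells (1×10^4 per well) were exposed to compound dilutions in parallel with the antiviral assay. After 4 days at 37 °C, viability was measured by MTT. CC50 is the dose reducing viable cell number by 50%.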

H9 = experiment: Ability to inhibit HIV-1 multiplication in chronically infected H9/IIIB cells; assay type: functional, cell-based; conditions: Homo sapiens
Summary of the method: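 Value taken as compound dose lowering infectious HIV-1 titer by 1 log in chronically infected H9/IIIB cells. Titer was read in C8166 cells by limiting dilution (1:2, 4 replica wells per dilution), with light-microscope scoring of cytopathicity after 4 days, expressed as CCID50/mL. Data are means of three separate experiments.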

C8166 = experiment: Ability to inhibit HIV-2 multiplication in acutely infected C8166 cells; assay type: functional, cell-based; conditions: Homo sapiens
Summary of the method: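 C8166 cells (1×10^4 per well) in RPMI 1640 with 10% FCS were infected with 1000 CCID50 of HIV-2 ROD, alongside serial compound dilutions from DMSO stock. After 5 days at 37 °C, viable cells were counted by MTT. EC50 is the dose giving 50% protection from virus-induced cytopathicity. Data are means of three experiments.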

MT4 [5] = experiment: (§1) Inhibitory activity against resistant HIV-1 strain NevR was determined.; assay type: functional, cell-based; conditions: Homo sapiens
MT4 [6] = experiment: (§2) Inhibitory activity against resistant HIV-1 strain MC639r was determined.; assay type: functional, cell-based; conditions: Homo sapiens
[7] = target: Human immunodeficiency virus type 1 reverse transcriptase (Human immunodeficiency virus 1, UniProt Q72547); experiment: Compound concentration required to inhibit the HIV-1 recombinant Reverse transcriptase (rRT) activity by 50%.
MT4 [8] = experiment: as §2; assay type: functional, Homo sapiens
MT4 [9] = experiment: as §1; assay type: functional, Homo sapiens
MT4 [10] = experiment: Inhibitor activity against resistant HIV-1 strain MC639r was determined.; assay type: functional, cell-based; conditions: Homo sapiens

SMILES	EC50 (MT4 [1])	Ratio [2]	EC50 (MT4 [3])	CC50 (MT4 [4])	EC50 (H9)	EC50 (C8166)	EC50 (MT4 [5])	EC50 (MT4 [6])	IC50 [7]	EIC50 (MT4 [8])	EIC50 (MT4 [9])	EC50 (MT4 [10])
Oc1cc(Cc2cccc3ccccc23)nc(SC2CCCC2)n1	> 100 µM	> 150	2 µM	> 300 µM	> 100 µM	> 100 µM	> 100 µM	–	–	–	–	–
CCC(C)Sc1nc(O)cc(Cc2cccc3ccccc23)n1 (configuration not stated)	–	> 909	0.33 µM	> 300 µM	> 100 µM	> 100 µM	> 100 µM	2.1 µM	8.1 µM	–	–	–
Cc1cccc(Cc2nc(SC3CCCCC3)nc(O)c2C)c1	–	> 500	–	> 300 µM	> 100 µM	> 100 µM	> 100 µM	> 100 µM	0.9 µM	–	–	–
CCC(C)Sc1nc(O)c(C)c(Cc2cccc3ccccc23)n1 (configuration not stated)	–	> 300	1 µM	> 300 µM	> 100 µM	> 100 µM	> 100 µM	6 µM	–	–	–	–
Oc1cc(Cc2ccc3ccccc3c2)nc(SC2CCCCC2)n1	–	> 128	1.7 µM	> 300 µM	> 100 µM	> 100 µM	> 100 µM	20 µM	33.1 µM	–	–	–
Cc1c(O)nc(SC2CCCC2)nc1Cc1cccc2ccccc12	–	> 50	6 µM	> 300 µM	> 100 µM	> 100 µM	> 100 µM	16.2 µM	–	–	–	–
Cc1cn([C@H]2C[C@H](N=[N+]=[N-])[C@@H](CO)O2)c(=O)[nH]c1=O [ZIDOVUDINE]	–	–	–	> 80 µM	> 20 µM	0.015 µM	–	–	–	0.003 µM	0.013 µM	–
Cc1ccnc2c1NC(=O)c1cccnc1N2C1CC1 [NEVIRAPINE]	–	–	0.25 µM	> 300 µM	> 100 µM	> 100 µM	> 100 µM	0.31 µM	–	–	–	–
CCC(C)Sc1nc(O)c(C)c(COc2ccccc2)n1 (configuration not stated)	–	7	8.9 µM	60 µM	> 100 µM	> 100 µM	> 100 µM	–	–	–	–	> 100 µM
CCC(C)Sc1nc(O)cc(Cc2ccc3ccccc3c2)n1 (configuration not stated)	–	14	2.8 µM	40 µM	> 100 µM	> 100 µM	> 100 µM	4.1 µM	7.4 µM	–	–	–
CCC(C)Sc1nc(O)c(C)c(Cc2ccc3ccccc3c2)n1 (configuration not stated)	–	47	1.7 µM	80 µM	> 100 µM	> 100 µM	> 100 µM	17.8 µM	–	–	–	–
